Source: ChEMBL document CHEMBL2311523, “Identification of novel chromenone derivatives as interleukin-5 inhibitors” (Eur J Med Chem, 2013)

Experiments:
[1] = target: T1, Interleukin-5 (Mus musculus) (UniProt P04401); experiment: Inhibition of IL-5 in mouse pro-B Y16 cells at 30 uM after 48 hrs by WST1 assay; format: cell-based
T1 sequence (whole entry): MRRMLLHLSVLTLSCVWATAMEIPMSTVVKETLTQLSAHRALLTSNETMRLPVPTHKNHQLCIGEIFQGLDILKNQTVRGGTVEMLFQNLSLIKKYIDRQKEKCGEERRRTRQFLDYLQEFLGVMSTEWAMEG
In short: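 IL-5-dependent mouse pro-B Y16 cells were stimulated with 3 units/mL mIL-5 and incubated 48 h with or without compound. Cell metabolism was read by WST-1 tetrazolium reduction as an index of IL-5-driven proliferation.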

[2] = Inhibition of IL-5 in mouse pro-B Y16 cells after 48 hrs by WST1 assay

Row | Structure (SMILES) | inhibition [1] [%] | IC50 [2] [µM]
1 | N#Cc1ccc(C(=O)/C=C/c2coc3cccc(OCC4CCCCC4)c3c2=O)cc1 | 9.2 | 
2 | O=C(/C=C/c1coc2cccc(OCC3CCCCC3)c2c1=O)c1ccc(F)cc1 | 15.4 | 
3 | CC(C)(C)c1ccc(C(O)/C=C/c2coc3cccc(OCC4CCCCC4)c3c2=O)cc1 (racemic) | 15.7 | 
4 | CC(C)COc1cccc2occ(/C=C/C(=O)c3ccc(O)cc3)c(=O)c12 | 87.5 | 
5 | COc1ccc(C(O)/C=C/c2coc3cccc(OCC4CCCCC4)c3c2=O)cc1 (racemic) | 93.6 | 
6 | O=c1c(/C=C/C(O)c2ccc([N+](=O)[O-])cc2)coc2cccc(OCC3CCCCC3)c12 (racemic) | 93.8 | 
7 | O=c1c(/C=C/C(O)c2ccccc2)coc2cccc(OCC3CCCCC3)c12 (racemic) | 93.9 | 
8 | COc1cccc2occ(/C=C/C(O)c3ccc(O)cc3)c(=O)c12 (racemic) | 21.3 | 
9 | O=c1c(/C=C/C(O)c2ccc(C(F)(F)F)cc2)coc2cccc(OCC3CCCCC3)c12 (racemic) | 92.7 | 
10 | COc1cccc2occ(/C=C/C(=O)c3ccc(O)cc3)c(=O)c12 | 32.3 | 
11 | O=c1c(/C=C/C(O)c2ccc(O)cc2)coc2cccc(OCC3CCCCC3)c12 (racemic) | 92.7 | 
12 | O=C(/C=C/c1coc2cccc(OCC3CCCCC3)c2c1=O)c1ccc(Cl)cc1 | 46.3 | 
13 | COc1ccc(C(=O)/C=C/c2coc3cccc(OCC4CCCCC4)c3c2=O)cc1 | 9.3 | 
14 | O=c1c(/C=C/C(O)c2ccc(Cl)cc2)coc2cccc(OCC3CCCCC3)c12 (racemic) | 93.5 | 
15 | O=C(/C=C/c1coc2cccc(OCC3CCCCC3)c2c1=O)c1ccc(O)cc1 | 99 | 
16 | O=C(/C=C/c1coc2cccc(OCC3CCCCC3)c2c1=O)c1ccccc1 | 17.2 | 
17 | CC(C)(C)c1ccc(C(=O)/C=C/c2coc3cccc(OCC4CCCCC4)c3c2=O)cc1 | 99.2 | 
18 | O=C(/C=C/c1coc2cccc(OCC3CCCCC3)c2c1=O)c1ccc(C(F)(F)F)cc1 | 42.7 | 
19 | Cc1ccc(C(O)/C=C/c2coc3cccc(OCC4CCCCC4)c3c2=O)cc1 (racemic) | 93.2 | 
20 | O=c1c(-c2ccc(O)cc2)coc2cccc(OCC3CCCCC3)c12 |  | 5.8
21 | N#Cc1ccc(C(O)/C=C/c2coc3cccc(OCC4CCCCC4)c3c2=O)cc1 (racemic) | 94.4 | 
22 | CC(C)COc1cccc2occ(/C=C/C(O)c3ccc(O)cc3)c(=O)c12 (racemic) | 20.6 | 
23 | Cc1ccc(C(=O)/C=C/c2coc3cccc(OCC4CCCCC4)c3c2=O)cc1 | 57.5 | 
24 | O=c1c(/C=C/C(O)c2ccc(F)cc2)coc2cccc(OCC3CCCCC3)c12 (racemic) | 93.2 | 
25 | O=C(/C=C/c1coc2cccc(OCC3CCCCC3)c2c1=O)c1ccc([N+](=O)[O-])cc1 | 11.8 | 
